Test results taken from ChEMBL document CHEMBL4364341, “Radiosensitization of Head and Neck Squamous Cell Carcinoma (HNSCC) by a Podophyllotoxin” (ACS Med Chem Lett, 2019).
The source made the active and inactive calls. No cut-off for these calls is given here.

What was measured:
[1] = system: FaDu; assay: Antiproliferative activity against human FADU cells assessed as fractional inhibition at 0.05 uM after 6 days in absence of irradiation by MTT assay; type: functional
In short: (§1)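 FaDu or SCC-25 cells were grown in DMEM with 10% FBS at 37 °C and 5% CO2. They were seeded at 1000 cells/well in 96-well plates for 24 h, then dosed with compound (fresh DMSO stock diluted in medium) or vehicle. After 1 h, X-rays were given with a sliding 5 mm lead shield, so one plate held 0, 2.5, 5 and 10 Gy columns. After 6 days, MTT (0.5 mg/mL, 45 min) was added, then DMSO, and A570 was read. Values were normalised to the unirradiated vehicle control. Fractional inhibition = 1 − surviving fraction.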

[2] = system: SCC-25; assay: Synergistic antiproliferative activity against human SCC25 cells assessed as reduction in colony formation unit followed by irradiation with 5 Gy IR and measured after 10 to 14 days by crystal violet staining based assay; type: functional, cell-based
[3] = system: FaDu; assay: Synergistic antiproliferative activity against human FADU cells assessed as reduction in colony formation unit followed by irradiation with 5 Gy IR and measured after 10 to 14 days by crystal violet staining based assay; type: functional, cell-based
[4] = system: SCC-25; assay: Synergistic induction of cell cycle arrest in human SCC25 cells assessed as decrease in accumulation at S phase at 0.5 uM followed irradiation with 5Gy IR incubated for 24 hrs by propidium iodide staining based flow cytometry; type: functional
In short: (§2)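 FaDu or SCC-25 cells, untreated, given 5 Gy IR, drug, or drug plus 5 Gy. Cell-cycle distribution by propidium iodide staining and flow cytometry at 6 h and 24 h after treatment. G0/G1, S and G2/M fractions compared with control by t test.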

[5] = system: FaDu; assay: Synergistic antiproliferative activity against human FADU cells assessed as fractional inhibition at 0.5 uM preincubated for 1 hr followed by irradiation with 2.5 Gy IR and measured after 6 days by MTT assay (reference value: 0.131); type: functional; in short: as §1
[6] = system: FaDu; assay: Synergistic antiproliferative activity against human FADU cells assessed as fractional inhibition at 0.5 uM preincubated for 1 hr followed by irradiation with 5 Gy IR and measured after 6 days by MTT assay (reference value: 0.097); type: functional; in short: as §1
[7] = system: FaDu; assay: Synergistic antiproliferative activity against human FADU cells assessed as combination index at 5 uM preincubated for 1 hr followed by irradiation with 2.5 Gy IR and measured after 6 days by MTT assay; type: functional
In short: (§3)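 Combination index was calculated by the Chou–Talalay median-effect method from the 6-day MTT viability data of the single-plate compound/X-ray (2.5, 5, 10 Gy) design. CI < 1 denotes synergy, CI = 1 additivity and CI > 1 antagonism.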

[8] = system: FaDu; assay: Synergistic antiproliferative activity against human FADU cells assessed as combination index at 0.005 uM preincubated for 1 hr followed by irradiation with 5 Gy IR and measured after 6 days by MTT assay; type: functional; in short: as §3
[9] = system: FaDu; assay: Synergistic antiproliferative activity against human FADU cells assessed as combination index at 0.05 uM preincubated for 1 hr followed by irradiation with 5 Gy IR and measured after 6 days by MTT assay; type: functional; in short: as §3
[10] = system: SCC-25; assay: Synergistic antiproliferative activity against human SCC25 cells assessed as fractional inhibition at 5 uM preincubated for 1 hr followed by irradiation with 2.5 Gy IR and measured after 6 days by MTT assay (reference value: 0.011); type: functional
In short: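 SCC-25 cells seeded 1000/well in 96-well plates in DMEM/10% FBS and left 24 h. Drug or vehicle added, then after 1 h X-irradiated to 2.5, 5 or 10 Gy on one plate using a shifted lead shield. Plates incubated 6 days, then MTT (0.5 mg/mL, 45 min), DMSO solubilisation, absorbance at 570 nm. Fractional inhibition = 1 − fraction of surviving cells.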

[11] = system: SCC-25; assay: Synergistic antiproliferative activity against human SCC25 cells assessed as combination index at 0.005 uM preincubated for 1 hr followed by irradiation with 5 Gy IR and measured after 6 days by MTT assay; type: functional
In short: (§4)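 SCC-25 cells grown in DMEM with 10% FBS at 37 °C, 5% CO2, seeded 1000 cells/well in 96-well plates and left 24 h. Drug in DMSO, diluted in complete medium, added 1 h before X-irradiation. A movable 5 mm lead shield gave 0, 2.5, 5 or 10 Gy on one plate. After 6 days, MTT readout at 570 nm. Combination index by Chou–Talalay from viability data.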

[12] = system: SCC-25; assay: Synergistic antiproliferative activity against human SCC25 cells assessed as combination index at 5 uM preincubated for 1 hr followed by irradiation with 10 Gy IR and measured after 6 days by MTT assay; type: functional; in short: as §4
[13] = system: FaDu; assay: Induction of cell cycle arrest in human FADU cells at 0.5 uM by propidium iodide staining based flow cytometry; type: functional
In short: (§5)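 Cell-cycle distribution was measured by propidium iodide staining and flow cytometry. Readings were taken 6 and 24 h after compound alone, 5 Gy IR alone, or the combination, against control.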

[14] = system: FaDu; assay: Synergistic induction of cell cycle arrest in human FADU cells assessed as increase in accumulation at G2/M phase at 0.5 uM followed irradiation with 5Gy IR incubated for 24 hrs by propidium iodide staining based flow cytometry; type: functional; in short: as §2
[15] = system: SCC-25; assay: Synergistic induction of cell cycle arrest in human SCC25 cells at 0.5 uM followed by irradiation with 5Gy IR incubated for 6 hrs by propidium iodide staining based flow cytometry; type: functional; in short: as §2
[16] = system: SCC-25; assay: Induction of cell cycle arrest in human SCC25 cells at 0.5 uM by propidium iodide staining based flow cytometry; type: functional; in short: as §5
[17] = molecular target: T1, Nuclear factor erythroid 2-related factor 2 (Homo sapiens) (UniProt Q16236); assay: Synergistic inhibition of Nrf2 in human FADU cells at 0.5 uM followed by irradiation with 5 Gy IR incubated for 48 hrs by immunofluorescence analysis; type: cell-based
T1 sequence (whole entry): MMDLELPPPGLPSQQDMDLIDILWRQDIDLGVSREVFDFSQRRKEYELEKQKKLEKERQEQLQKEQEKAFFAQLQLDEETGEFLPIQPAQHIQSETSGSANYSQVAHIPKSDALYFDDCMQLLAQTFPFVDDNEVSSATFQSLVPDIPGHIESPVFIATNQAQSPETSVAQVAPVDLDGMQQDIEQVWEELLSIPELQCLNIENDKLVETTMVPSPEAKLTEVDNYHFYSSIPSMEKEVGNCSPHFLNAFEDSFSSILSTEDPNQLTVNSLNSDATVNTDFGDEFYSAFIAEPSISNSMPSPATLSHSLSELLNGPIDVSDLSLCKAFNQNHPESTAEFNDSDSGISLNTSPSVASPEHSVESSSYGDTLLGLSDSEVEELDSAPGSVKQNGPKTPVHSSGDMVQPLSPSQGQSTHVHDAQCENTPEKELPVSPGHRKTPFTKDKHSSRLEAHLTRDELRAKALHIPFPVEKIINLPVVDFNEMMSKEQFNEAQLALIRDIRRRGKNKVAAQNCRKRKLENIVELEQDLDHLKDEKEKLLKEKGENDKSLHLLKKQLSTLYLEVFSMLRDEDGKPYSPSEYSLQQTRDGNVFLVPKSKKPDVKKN

[18] = system: SCC-25; assay: Synergistic induction of apoptosis in human SCC25 cells assessed as increase in caspase at 0.5 uM followed by irradiation with 5 Gy IR incubated for 48 hrs by luminescence based analysis; type: functional, cell-based

With COc1ccc2c(c1)N(CCO)C1=C(C(=O)OC1)C2c1ccccc1 (centres undefined) the “fractional inhibitory concentration index (FICI)” value [1] was 0.186, the inhibition [2] was “Dose-dependent effect” and the inhibition [3] was “Dose-dependent effect”. For the same compound, the IC50 ([3]; light or radiation study) was 496 nM, the Activity [4] was “Active” and the “fractional inhibitory concentration index (FICI)” value [5] was 0.443. For the same compound, the “fractional inhibitory concentration index (FICI)” value [6] was 0.425, the CI [7] was 1.225 and the CI [8] was 1.822. The CI [9] was 1.18, the “fractional inhibitory concentration index (FICI)” value [10] was 0.531 and the CI [11] was 0.801. For the same compound, the CI [12] was 1.017, the Activity [13] was “inactive” and the “fold change (FC)” value [14] was 2. The Activity [15] was “inactive”, the Activity [16] was “inactive” and the inhibition [17] was “Active”. The Activity [18] was “Active”.
